Measured values taken from ChEMBL document CHEMBL2177049, “Novel cytidine-based orotidine-5'-monophosphate decarboxylase inhibitors with an unusual twist” (J Med Chem, 2012).
Converted amounts (≈) assume the structure as drawn.

Key:
[1] = biological target: Orotidine 5'-phosphate decarboxylase (Methanobacterium thermoautotrophicum, UniProt O26232); assay: Inhibition of Methanobacterium thermoautotrophicum ODCase by isothermal titration calorimetry; design: species or system Methanothermobacter thermautotrophicus
In short: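 Recombinant M. thermoautotrophicum enzyme, preincubated overnight at room temperature in 50 mM Tris, 40 mM NaCl, 20 mM DTT. Activity read by ITC at 55 °C in 50 mM Tris, 20 mM DTT, pH 7.5, with 20 nM enzyme and 40 μM substrate; inhibitor 0–100 μM. Substrate injection into enzyme–inhibitor mix started the reaction. Triplicates; competitive Ki from rate versus [S] and double-reciprocal plots.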

[2] = biological target: T1, Orotidine phosphate decarboxylase (Plasmodium falciparum, UniProt Q8T6J6); assay: Inhibition of Plasmodium falciparum ODCase by isothermal titration calorimetry
T1 sequence (Q8T6J6 whole entry): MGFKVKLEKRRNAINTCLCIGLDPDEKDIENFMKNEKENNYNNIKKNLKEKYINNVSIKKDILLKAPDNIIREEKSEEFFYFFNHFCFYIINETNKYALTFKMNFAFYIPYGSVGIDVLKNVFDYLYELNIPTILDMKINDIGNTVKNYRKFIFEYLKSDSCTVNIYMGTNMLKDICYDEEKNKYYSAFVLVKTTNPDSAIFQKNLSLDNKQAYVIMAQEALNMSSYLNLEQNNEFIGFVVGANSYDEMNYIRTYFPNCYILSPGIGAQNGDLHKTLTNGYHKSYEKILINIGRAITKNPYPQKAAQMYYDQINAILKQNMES
In short: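 Recombinant P. falciparum enzyme, preincubated overnight at room temperature in 50 mM Tris, 40 mM NaCl, 20 mM DTT. ITC at 37 °C in 50 mM Tris, 20 mM DTT, pH 7.5, with 60 nM enzyme and 12 μM substrate. Substrate injection into enzyme–inhibitor mix started the reaction. Triplicate runs; competitive Ki derived from rate versus [S] and double-reciprocal plots.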

[3] = biological target: T2, Uridine 5'-monophosphate synthase (Homo sapiens, UniProt P11172); assay: Inhibition of human ODCase by isothermal titration calorimetry
T2 sequence (P11172 whole entry): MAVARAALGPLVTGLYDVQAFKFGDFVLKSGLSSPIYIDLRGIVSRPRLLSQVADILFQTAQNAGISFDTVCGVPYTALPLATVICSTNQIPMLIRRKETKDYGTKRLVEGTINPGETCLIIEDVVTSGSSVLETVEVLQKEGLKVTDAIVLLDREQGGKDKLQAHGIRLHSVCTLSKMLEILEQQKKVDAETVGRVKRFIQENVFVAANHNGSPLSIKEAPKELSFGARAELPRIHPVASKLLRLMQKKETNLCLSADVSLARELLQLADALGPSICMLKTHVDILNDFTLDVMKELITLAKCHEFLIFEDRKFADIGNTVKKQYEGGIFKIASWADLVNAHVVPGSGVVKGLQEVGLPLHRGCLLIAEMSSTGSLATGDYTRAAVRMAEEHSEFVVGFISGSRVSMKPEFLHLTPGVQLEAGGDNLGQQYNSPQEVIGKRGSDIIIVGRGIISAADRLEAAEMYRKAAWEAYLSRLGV
In short: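 Recombinant human enzyme, preincubated overnight at room temperature in 50 mM Tris, 40 mM NaCl, 20 mM DTT. Substrate injection into enzyme–inhibitor mix started the reaction. Triplicates; competitive Ki from rate versus [S] and double-reciprocal analysis.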

Plasmodium falciparum = assay: Antimalarial activity against Plasmodium falciparum incubated for 48 hrs by fluorescence-based SYBR-green assay; type: functional, organism-based
In short: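 P. falciparum ItG line grown in human O erythrocytes in RPMI 1640 with 10% human serum and 50 μM hypoxanthine. Compound stock was 10 mg/mL in RPMI, filter-sterilized, then serially diluted up to 500 μg/mL with constant parasite numbers. Plates were held 48 h under 3% CO2/2% O2/95% N2 and read by SYBR Green/Triton X-100 fluorescence. Quadruplicates; IC50 by nonlinear regression of dose–response.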

Orotidine 5'-phosphate decarboxylase, sequence (O26232 whole entry): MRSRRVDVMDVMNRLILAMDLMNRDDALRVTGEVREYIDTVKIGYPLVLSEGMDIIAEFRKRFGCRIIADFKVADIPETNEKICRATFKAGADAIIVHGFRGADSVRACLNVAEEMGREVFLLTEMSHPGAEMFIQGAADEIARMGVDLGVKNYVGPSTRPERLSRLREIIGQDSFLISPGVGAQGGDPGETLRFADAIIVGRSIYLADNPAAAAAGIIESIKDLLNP

Ki [1] [µM] | Ki [2] [µM] | Ki [3] [µM] | IC50 (Plasmodium falciparum) [mg/L] | SMILES
330 | 210 | 220 | – | O=c1ccn([C@@H]2O[C@H](COP(=O)(O)O)[C@@H](O)[C@H]2O)c(=O)[nH]1
11.1 | 22.1 | – | – | Nc1ccn([C@@H]2O[C@H](COP(=O)(O)O)[C@@H](O)[C@H]2O)c(=O)[n+]1[O-]
– | > 1000 | – | – | O=c1nc(NO)ccn1[C@@H]1O[C@H](COP(=O)(O)O)[C@@H](O)[C@H]1O
– | – | – | 411 (≈ 1590 µM) | Nc1ccn([C@@H]2O[C@H](CO)[C@@H](O)[C@H]2O)c(=O)[n+]1[O-]
1200 | > 10000 | 1400 | – | Nc1ccn([C@@H]2O[C@H](COP(=O)(O)O)[C@@H](O)[C@H]2O)c(=O)n1
– | – | – | 610 (≈ 2350 µM) | O=c1nc(NO)ccn1[C@@H]1O[C@H](CO)[C@@H](O)[C@H]1O [N-HYDROXYCYTIDINE]
